In ChEMBL document CHEMBL2062518, “Total synthesis and biological evaluation of transvalencin Z” (J Nat Prod, 2012):

Test system: Mycobacterium tuberculosis variant bovis BCG
Assay: Antimicrobial activity against Mycobacterium bovis BCG TMC1011 Pasteur ATCC 35734 after 24 to 48 hrs
Assay type: functional
Method in brief: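 Streaked from frozen glycerol stock onto nutrient agar (1.5% agar), 37 °C, 24 h. Single colonies were grown in nutrient broth to OD600 1.0 and diluted to OD600 0.003. Cells were exposed to compound at varying concentrations from DMSO stocks (1% DMSO). Growth was read at 600 nm at 24 and 48 h, with 690 nm background subtracted and normalised to DMSO controls.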

## O=CNCCCC[C@H](NC(=O)[C@@H]1COC(c2ccccc2O)=N1)C(=O)O
  MIC99: > 100 µM

## O=CNCCCC[C@@H](NC(=O)[C@H]1COC(c2ccccc2O)=N1)C(=O)O
  MIC99: > 100 µM

## O=CNCCCC[C@H](NC(=O)[C@H]1COC(c2ccccc2O)=N1)C(=O)O
  MIC99: > 100 µM

## O=CNCCCC[C@@H](NC(=O)[C@@H]1COC(c2ccccc2O)=N1)C(=O)O
  MIC99: > 100 µM
